In ChEMBL document CHEMBL1143412, “RSV604, a novel inhibitor of respiratory syncytial virus replication” (Antimicrob Agents Chemother, 2007):
Calls of active or inactive are those of the source. No cut-off for these calls is given here.

Columns and labels:
[1] = test system: Respiratory syncytial virus; assay: Antiviral activity against RSV infected human Hep2 cells assessed as reduction of plaque formation treated 6 hrs after viral infection; assay type: functional, organism-based; conditions: HEp-2
Summary of the method: (§1)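 Plaque reduction in HEp-2 cells with compound added either 2 h before infection or 6 h after. Duplicate wells per dilution. Percent plaque reduction calculated against compound-free infected wells. Four independent experiments.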

[2] = test system: Respiratory syncytial virus; assay: Antiviral activity against RSV infected human Hep2 cells assessed as plaque reduction […] by plaque reduction assay; assay type: functional, HEp-2; parameters: scale not given: the % may be the effect or the level left
[3] = test system: Respiratory syncytial virus; assay: Antiviral activity against RSV infected human Hep2 cells assessed as reduction of plaque formation pretreated 2 hrs before viral infection; assay type: functional, organism-based; conditions: HEp-2; summary of the method: as §1
[4] = test system: Respiratory syncytial virus; assay: Drug resistance, ratio of EC50 for plaque picked RSV604-resistant RSV RSS from passage 2 to EC50 for DMSO-passaged wild type RSV RSS; assay type: functional
[5] = test system: Respiratory syncytial virus; assay: Antiviral activity against RSV RSS infected human Hep2 cells assessed as reduction of viral antigen synthesis after 3 days by ELISA; assay type: functional, organism-based; conditions: HEp-2, 72 h
Summary of the method: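 HEp-2 cells seeded at 5 × 10³ per well in DMEM/10% FBS for 24 h, infected with RSV RSS at MOI about 0.02, serial compound dilutions for 3 days. Cells fixed and permeabilised in methanol-acetone, blocked in milk-Tween. Probed with mouse anti-RSV monoclonal then HRP anti-mouse. Developed with o-phenylenediamine/H2O2, absorbance […].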

[6] = test system: Respiratory syncytial virus; assay: Antiviral activity against RSV RSS infected human Hep2 cells after 5 days by plaque reduction assay; assay type: functional, organism-based; conditions: HEp-2, 120 h
Summary of the method: (§2)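 HEp-2 monolayers in six-well plates infected with 0.2 ml of 500 PFU/ml virus. After 2 h, overlaid with DMEM, 2% FBS, 0.6% agarose plus compound dilution series. Incubated 5 days, formaldehyde-fixed, plaques stained with methylene blue or immunostained and counted. Activity expressed as percent of plaques in untreated infected wells.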

[7] = test system: Respiratory syncytial virus; assay: Antiviral activity against RSV Long infected human Hep2 cells after 5 days by plaque reduction assay; assay type: functional, organism-based; conditions: HEp-2, 120 h; summary of the method: as §2
[8] = test system: Respiratory syncytial virus; assay: Antiviral activity against RSV RSS infected human Hep2 cells assessed as inhibition of virus-induced cell death after 6 days by XTT assay; assay type: functional, organism-based; conditions: HEp-2, 144 h
Summary of the method: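 HEp-2 cells seeded at 4 × 10³ per well in DMEM with 10% FBS, infected next day with RSV RSS dosed to give about 80% cytopathic effect by day 6. Serial compound dilutions (top 10 μM, 0.5% DMSO) present throughout. Viability read by XTT reduction after 6 days. EC50 taken as 50% reduction in virus-induced cell death.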

[9] = test system: Respiratory syncytial virus; assay: Antiviral activity against RSV B infected human Hep2 cells after 5 days by plaque reduction assay; assay type: functional, organism-based; conditions: HEp-2, 120 h; summary of the method: as §2
[10] = Cytotoxicity against RSV RSS infected human Hep2 cells after 6 days by XTT assay; assay type: cell-based, HEp-2
[11] = test system: Respiratory syncytial virus; assay: Antiviral activity against DMSO-passaged wild type RSV RSS infected human Hep2 cells by plaque reduction assay; assay type: functional, organism-based; conditions: HEp-2; summary of the method: as §2
[12] = Therapeutic index, CC50 for human Hep2 cells to EC50 for RSV RSS; assay type: cell-based, HEp-2; conditions: read-out: Ratio CC50/EC50
Summary of the method: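 Ratio of CC50 from uninfected HEp-2 XTT control plates to EC50 from RSV RSS-infected XTT plates, both read after 6 days.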

[13] = test system: Respiratory syncytial virus; assay: Antiviral activity against plaque picked RSV604-resistant RSV RSS from passage 2 in human Hep2 cells by plaque reduction assay; assay type: functional, organism-based; conditions: HEp-2; summary of the method: as §2
[14] = test system: Respiratory syncytial virus; assay: Antiviral activity against RSV A2 infected human Hep2 cells after 5 days by plaque reduction assay; assay type: functional, organism-based; conditions: A2, HEp-2, 120 h; summary of the method: as §2
[15] = test system: Respiratory syncytial virus; assay: Antiviral activity against recombinant RSV expressing GFP infected HAE cells assessed as inhibition of viral replication at 20 uM by fluorescence microscopy; assay type: functional, organism-based
[16] = test system: Respiratory syncytial virus; assay: Drug resistance, ratio of EC50 for RSV RSS with N protein I129L plus L139I mutant mutation to EC50 for wild type RSV RSS; assay type: functional
[17] = test system: Respiratory syncytial virus; assay: Antiviral activity against recombinant RSV expressing GFP infected HAE cells assessed as inhibition of viral replication at 2 uM by fluorescence microscopy; assay type: functional, organism-based
[18] = test system: Respiratory syncytial virus; assay: Antiviral activity against 0.02 MOI RSV RSS infected human Hep2 cells assessed as inhibition of virus-induced cell death after 6 days by XTT assay; assay type: functional, organism-based; conditions: HEp-2, 144 h
[19] = test system: Respiratory syncytial virus; assay: Drug resistance, ratio of EC50 for RSV RSS with N protein L139I mutation to EC50 for wild type RSV RSS; assay type: functional
[20] = test system: Respiratory syncytial virus; assay: Antiviral activity against RSV RSS with N protein N105D mutation in human Hep2 cells after 5 days by plaque reduction assay; assay type: functional, organism-based; conditions: HEp-2, 120 h; summary of the method: as §2
Metapneumovirus = assay: Antiviral activity against human Metapneumovirus infected human Hep2 cells after 5 days by plaque reduction assay; assay type: functional, organism-based; conditions: HEp-2, 120 h; summary of the method: as §2
[21] = test system: Respiratory syncytial virus; assay: Drug resistance, ratio of EC50 for RSV RSS M2 mutant to EC50 for wild type RSV RSS; assay type: functional
Human respirovirus 3 = assay: Antiviral activity against Parainfluenza virus type 3 infected human Hep2 cells after 5 days by plaque reduction assay; assay type: functional, organism-based; conditions: Human respirovirus 3, HEp-2, 120 h; summary of the method: as §2
[22] = test system: Respiratory syncytial virus; assay: Antiviral activity against RSV A isolates infected human Hep2 cells after 5 days by plaque reduction assay; assay type: functional, organism-based; conditions: HEp-2, 120 h; summary of the method: as §2
[23] = Toxicity in recombinant RSV expressing GFP infected HAE cells assessed as leakage of basolateral fluid to apical surface at 20 uM for 7 days; conditions: human, 168 h
Summary of the method: (§3)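 Differentiated human airway epithelial cultures exposed to 20 μM compound for 7 days. Scored for gross cytotoxicity, leakage of basolateral fluid to the apical surface, and cilium beat frequency.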

[24] = test system: Respiratory syncytial virus; assay: Antiviral activity against recombinant RSV expressing GFP infected HAE cells assessed as lack of viral replication-dependent green fluorescence level at 20 uM by fluorescence microscopy; assay type: functional, organism-based
[25] = test system: Respiratory syncytial virus; assay: Antiviral activity against RSV RSS with N protein I129L plus L139I mutant mutation in human Hep2 cells after 5 days by plaque reduction assay; assay type: functional, organism-based; conditions: HEp-2, 120 h; summary of the method: as §2
[26] = test system: Respiratory syncytial virus; assay: Antiviral activity against recombinant RSV expressing GFP infected HAE cells assessed as lack of viral replication-dependent green fluorescence level at 10 uM by fluorescence microscopy; assay type: functional, organism-based
[27] = test system: Respiratory syncytial virus; assay: Antiviral activity against plaque picked A-33903-resistant RSV RSS from passage 2 in human Hep2 cells by plaque reduction assay; assay type: functional, organism-based; conditions: HEp-2; summary of the method: as §2
[28] = test system: Pneumonia virus of mice 15; assay: Antiviral activity against Pneumonia virus of mice 15 infected human Hep2 cells after 5 days by plaque reduction assay; assay type: functional, organism-based; conditions: murine pneumonia virus, HEp-2, 120 h; summary of the method: as §2
Human respirovirus 1 = assay: Antiviral activity against Parainfluenza virus type 1 infected human Hep2 cells after 5 days by plaque reduction assay; assay type: functional, organism-based; conditions: Human respirovirus 1, HEp-2, 120 h; summary of the method: as §2
[29] = test system: Respiratory syncytial virus; assay: Antiviral activity against recombinant RSV expressing GFP infected HAE cells assessed as inhibition of viral replication at 1 uM by fluorescence microscopy; assay type: functional, organism-based
[30] = test system: Respiratory syncytial virus; assay: Antiviral activity against RSV RSS with N protein […] mutation in human Hep2 cells after 5 days by plaque reduction assay; assay type: functional, organism-based; conditions: HEp-2, 120 h; summary of the method: as §2
[31] = test system: Respiratory syncytial virus; assay: Antiviral activity against 1.5 MOI RSV RSS infected human Hep2 cells assessed as inhibition of virus-induced cell death after 6 days by XTT assay; assay type: functional, organism-based; conditions: HEp-2, 144 h
[32] = Toxicity in recombinant RSV expressing GFP infected HAE cells assessed as alteration of cilium beat frequency at 20 uM for 7 days; conditions: human, 168 h; summary of the method: as §3
[33] = test system: Respiratory syncytial virus; assay: Antiviral activity against recombinant RSV expressing GFP infected HAE cells assessed as lack of viral replication-dependent green fluorescence level at 2 uM by fluorescence microscopy; assay type: functional, organism-based
[34] = test system: Respiratory syncytial virus; assay: Drug resistance, ratio of EC50 for plaque picked A-33903-resistant RSV RSS from passage 2 to EC50 for DMSO-passaged wild type RSV RSS; assay type: functional
[35] = test system: Respiratory syncytial virus; assay: Antiviral activity against recombinant RSV expressing GFP infected HAE cells assessed as inhibition of viral replication at 10 uM by fluorescence microscopy; assay type: functional, organism-based
[36] = test system: Respiratory syncytial virus; assay: Drug resistance, ratio of EC50 for RSV RSS with N protein N105D mutation to EC50 for wild type RSV RSS; assay type: functional
[37] = test system: Respiratory syncytial virus; assay: Antiviral activity against RSV RSS with N protein L139I mutation in human Hep2 cells after 5 days by plaque reduction assay; assay type: functional, organism-based; conditions: HEp-2, 120 h; summary of the method: as §2
Bovine orthopneumovirus = assay: Antiviral activity against bovine RSV snook infected human Hep2 cells after 5 days by plaque reduction assay; assay type: functional, organism-based, Bovine respiratory syncytial virus; conditions: HEp-2, 120 h; summary of the method: as §2
[38] = test system: Respiratory syncytial virus; assay: Antiviral activity against RSV RSS M2 mutant infected human Hep2 cells after 5 days by plaque reduction assay; assay type: functional, organism-based; conditions: HEp-2, 120 h; summary of the method: as §2
[39] = test system: Respiratory syncytial virus; assay: Antiviral activity against RSV B isolates infected human Hep2 cells after 5 days by plaque reduction assay; assay type: functional, organism-based; conditions: HEp-2, 120 h; summary of the method: as §2
[40] = Cytotoxicity against recombinant RSV expressing GFP infected HAE cells at 20 uM for 7 days; assay type: cell-based; conditions: human, 168 h; summary of the method: as §3

SMILES: O=c1n(Cc2nc3ccccc3n2CCCCO)c2cnccc2n1C1CC1
- Activity [1]: inactive
- Activity [2]: 50%
- Activity [3]: Active

SMILES: COc1cc(S(C)(=O)=O)ccc1C(=O)N[C@H]1N=C(c2ccccc2)c2ccccc2NC1=O
- fold change (FC) [4]: 42.3
- EC50 [5]: 1.3 µM
- EC50 [6]: 0.5 µM
- EC50 [7]: 0.39 µM
- EC50 [8]: 0.5 µM
- EC50 [9]: 0.43 µM
- CC50 at 144 h [10]: > 50 µM
- EC50 [11]: 0.4 µM
- selectivity ratio [12]: > 100
- EC50 [13]: 16.9 µM

SMILES: NC(=O)c1ncn([C@@H]2O[C@H](CO)[C@@H](O)[C@H]2O)n1 [RIBAVIRIN]
- fold change (FC) [4]: 0.85
- EC50 [5]: 25.3 µM
- EC50 [6]: 13.3 µM
- EC50 [7]: 16.8 µM
- EC50 [8]: 11.5 µM
- EC50 [9]: 29 µM
- EC50 [11]: 20.7 µM
- EC50 [14]: 19 µM
- EC50 [13]: 17.6 µM

SMILES: O=C(Nc1ccccc1F)N[C@H]1N=C(c2ccccc2)c2ccccc2NC1=O [RSV-604]
- Activity [15]: Active
- fold change (FC) [16]: >20
- Activity [17]: Active
- EC50 [18]: 1.4 µM
- fold change (FC) [19]: 7
- EC50 [20]: 4.78 µM
- fold change (FC) [4]: 50.7
- EC50 (Metapneumovirus): > 50 µM
- EC50 [5]: 1.7 µM
- fold change (FC) [21]: 1.2
- EC50 [6]: 0.9 µM
- EC50 [7]: 0.8 µM
- EC50 (Human respirovirus 3): > 50 µM
- EC50 [22]: 0.8 µM
- EC50 [8]: 0.86 µM
- Activity [23]: Not Active
- Activity [1]: Active
- EC50 [9]: 0.6 µM
- Activity [24]: Active
- EC50 [25]: > 20 µM
- Activity [26]: Active
- EC50 [27]: 2.7 µM
- CC50 at 144 h [10]: > 50 µM
- EC50 [28]: > 50 µM
- EC50 (Human respirovirus 1): > 50 µM
- EC50 [11]: 0.6 µM
- EC50 [14]: 0.5 µM
- Activity [29]: Active
- EC50 [30]: 6.03 µM
- EC50 [31]: 2.55 µM
- selectivity ratio [12]: > 58
- Activity [3]: Active
- Activity [32]: Not Active
- Activity [33]: Active
- fold change (FC) [34]: 3.9
- Activity [35]: Active
- fold change (FC) [36]: 5
- EC50 [37]: 6.7 µM
- EC50 (Bovine orthopneumovirus): 0.3 µM
- EC50 [38]: 1.14 µM
- EC50 [39]: 0.8 µM
- Activity [40]: Not Active
- EC50 [13]: 30.4 µM
